Test: Toxicity liver stage against HepG2, at 10uM
Format: cell-based
Set-up: test concentration 10 uM, cell line HepG2-A16-CD81EGFP
Details: human, HepG2-A16-CD81EGFP cells; read-out: INHIBITION
Summary of the method: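 Uninfected HepG2-A16-CD81EGFP cells, 3 × 10^3 per well, 1536-well, plated on prespotted compound at 10 μM final, parasite-free screening media added to match infected plates; puromycin 10 μM positive, DMSO 0.5% negative; run in parallel with 48 h PbLuc assay at 37 °C, 5% CO2; viability by CellTiter-Glo luminescence, normalized to controls.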

| Structure (SMILES) | cytotoxicity at 10 µM [%] |
| --- | --- |
| COc1ccc(C)cc1S(=O)(=O)N[C@H]1CN(C(C)=O)C[C@@H]1C1CC1 | -3.64 |
| CC(C)(CNc1ccc2ccc(F)cc2n1)NS(C)(=O)=O | -7.04 |
| O=C(N[C@@H]1CCN(c2nccc3ccccc23)C[C@H]1O)c1cnccn1 | -6.71 |
| CNC(=O)c1cc2ccccc2n1C | 6.84 |
| Cc1cn2c(n1)CCC(NC(=O)CCC1CC1)C2 (centres undefined) | -9.69 |
| Cc1ccsc1-c1nccn1CCN(C)S(C)(=O)=O | -7.36 |
| COCCN1C[C@H]2[C@@H](C1)N(Cc1ccc(C)o1)CC[C@H]2OC | -8.34 |
| CCN1CC(COC(=O)c2ccc(N(C)C)cc2F)CC1=O (centres undefined) | 2.38 |
| CC(=O)Nc1nc(C(=O)NC(C)c2ccc3c(c2)OCCO3)cs1 (centres undefined) | 0.409 |
| COCCC(=O)NCc1ccc(-c2ncncc2C(=O)N(C)C)cc1 | 4.45 |
| CC(=O)N(C)CC(=O)Nc1cccc(N2CCN(CC3CC3)CC2)c1 | 1.75 |
| CN(C)c1ncc2c(n1)CCCC2NC(=O)C1CC1 (centres undefined) | 4.07 |
| Cc1cccc(=O)n1CCCNc1ncnc2c1CCNCC2 | -9.53 |
| CCCS(=O)(=O)N1C[C@@H](OCc2ccncc2)[C@H]2OCCC[C@H]21 | 5.56 |
| O=C1[C@@H]2CCN(Cc3ccoc3)C[C@@H]2OCCN1Cc1cccnc1 | -0.671 |
| Cc1cn2c(n1)CCC(NC(=O)c1csc(C(C)C)n1)C2 (centres undefined) | -16.4 |
| CN(C)Cc1nn(C)c2c1CCN(S(=O)(=O)c1cccs1)C2 | 4.52 |
| CNC(=O)[C@H]1CC[C@@H]2[C@@H](CCN2CCOCc2ccccc2)O1 | -109 |
| Cc1nc2c(c(NCC(O)c3ccccc3Cl)n1)CCNCC2 (centres undefined) | -2.88 |
| c1cc2c(c(-c3cc(N4CCOCC4)ncn3)c1)CCNC2 | -22.5 |
| CCOCC1CN(C(=O)Cc2ccccn2)Cc2cn(CC)nc21 (centres undefined) | 5.06 |
| N#Cc1ccccc1NC(=O)c1ccc2c(c1)OCO2 | -10.4 |

| Structure (SMILES) | cytotoxicity at 10 µM [%] |
| --- | --- |
| CCCOc1ccc(C2SCC(=O)Nc3c2c(=O)[nH]n3C(C)C)cc1 (centres undefined) | 5.95 |
| O=C(c1ccc[nH]1)N1CCc2ncc(Cn3cccn3)n2CC1 | -0.469 |
| COCCN(C)C(C)Cc1ccccc1OC (centres undefined) | -5.34 |
| Cc1nc(-c2ccc(F)cc2)nc2c1CCN(C(=O)CN(C)C)CC2 | -1.65 |
| Cc1nnc2n1CCN(Cc1csc(-c3ccsc3)n1)C2 | -12.4 |
| Cn1cc(C2COC3(CCN(C(=O)c4cccc(O)c4)CC3)C2)cn1 (centres undefined) | -73.3 |
| O=C(c1cccnc1)N1C[C@@H]2OCC(=O)N(Cc3cccnc3)[C@@H]2C1 | 2.08 |
| CCOCCNCC1CCN(CCO)CC1 | -1.46 |
| Cc1cnn(-c2ccc(C(=O)N3CCCC(n4ccnc4C)C3)cc2)c1 (centres undefined) | -9.99 |
| c1cc(CNCCc2cn3ccccc3n2)c2c(c1)OCCCO2 | 15.2 |
| Cc1cc(N2CCC(c3nccn3Cc3cscn3)CC2)ccn1 | -4.72 |
| Cc1ccc(N2C[C@@H]3CN(Cc4csc(C)n4)CCO[C@@H]3C2)nn1 | 7.64 |
| O=C(O)CSc1nnc(-c2ccn[nH]2)n1-c1ccccc1C(F)(F)F | -3.85 |
| CC(C)CN1CCC(NC(=O)N(C)Cc2csc3ccccc23)CC1 | -52.9 |
| Cc1ccc(C2CSCCN2C(=O)c2cccnc2)cc1 (centres undefined) | -4.11 |
| COCCNC(=O)C1(Cc2ccccc2-c2ccncc2)CCOCC1 | -26.3 |
| COCCNc1nc2c(c(NCc3ccncc3)n1)CCNCC2 | -2.18 |
| CNS(=O)(=O)c1cccc(CNC(=O)c2cc(C)no2)c1 | -10.3 |
| COc1ccc(CN(Cc2cnc(N)nc2)CC2CCCO2)c(OC)c1 (centres undefined) | -0.438 |
| CN1CCN(C2CCN(CCOc3cccc(Cl)c3)CC2)C1=O | -2.83 |
| Cc1ncc2c(n1)CN(Cc1ncc(C(C)(C)C)o1)CC2 | 0.96 |
| FC(F)(F)C1CCCn2c(CNCc3ccco3)nnc21 (centres undefined) | -9.5 |

| Structure (SMILES) | cytotoxicity at 10 µM [%] |
| --- | --- |
| O=S(=O)(NC1=NCN(CCc2ccccc2)CN1)c1ccc(F)cc1 | 3.47 |
| COc1cccc(CN(C)C(=O)CCC(=O)c2ccc(Cl)cc2)c1OC | -1.1 |
| Cc1cnn(CC2CN(Cc3nc(C)no3)CCO2)c1 (centres undefined) | -18.5 |
| CN(CCn1ccc2ccccc21)C(=O)Cc1nnn[nH]1 | -8.93 |
| Cn1nnc2c1CCN(Cc1ccccc1)C2COCC1CC1 (centres undefined) | 3.24 |
| Cc1ncsc1C(=O)NC1CCN(Cc2ccc(C(N)=O)cc2)CC1 | -15 |
| CC(C)C(=O)N1CCN(C(=O)CCc2nnc(-c3ccccc3)o2)CC1 | -4.66 |
| Cc1cc(CNC(=O)c2ccc(C(C)N3CCCCC3)o2)[nH]n1 (centres undefined) | -12.6 |
| CC(=O)N1CCc2[nH]cnc2C12CCN(C(=O)Cc1ccccn1)CC2 | 1.76 |
| Cc1cc(C(=O)N2CC[C@](C)(O)[C@H](C)C2)c(C)n1C | -1.43 |
| CCN1CC(=O)c2sc(NC(C)C)nc2C1 | -10.6 |
| COc1cccc(C(=O)N2CCc3c(nc(N)[nH]c3=O)C2)c1OC | -9.91 |
| N#Cc1ccc(F)cc1Cn1cnc(C2CCC2)cc1=O | 15.4 |
| CCn1cc2c(n1)CN(S(=O)(=O)Cc1ccccc1)CC2COC (centres undefined) | 10.6 |
| CN(Cc1nnnn1C1CC1)CC1COc2ccccc2O1 (centres undefined) | -5.79 |
| CC(C)NC(=O)N1CCN(CC2CC2)c2ncccc2C1 | -108 |
| Cn1cc(C(=O)NCc2cncc3c2CCN(S(C)(=O)=O)C3)cn1 | -105 |
| CNC(=O)C1Cn2ccnc2C2(CCN(Cc3ccncc3)CC2)O1 (centres undefined) | -74.9 |
| CN(C)CCOCc1nnc2n1CCN(Cc1ccc(F)cc1)CC2 | -5.63 |
| CC(C)c1nn(C)c(N2CCOCC2)c1CNCCC(=O)N(C)C | -16.5 |
| O=C1N(CC2CC2)CCC12CCCN(c1ncc(F)cn1)C2 (centres undefined) | 4.79 |
| CCc1ccc(C(=O)N2CC[C@](C)(O)[C@H](C)C2)[nH]1 | 2.27 |

| Structure (SMILES) | cytotoxicity at 10 µM [%] |
| --- | --- |
| O=S(=O)(Cc1ccc(F)cc1F)NCCOc1cccnc1 | -45.9 |
| CN1[C@@H](C(=O)NCC2CC2)C[C@@H]2CN(Cc3ccco3)C[C@@H]21 | 4.68 |
| Cc1cnc(N2C[C@@H]3CN(C4CCOC4)CCC[C@]3(C(=O)O)C2)nc1 (some centres undefined) | -111 |
| CC(C)c1noc(CN2CCN(C(=O)c3ccccc3F)CC2)n1 | -8.08 |
| Cc1ccc(CN(C)C(=O)c2n[nH]c(N)c2-c2ccccc2)o1 | -4.81 |
| O=C(NCCCSc1ccc(F)cc1)C1CCc2cn[nH]c2C1 (centres undefined) | -3.65 |
| Cc1ccc(C(=O)N(C)CCOc2ccccc2F)c(=O)[nH]1 | -136 |
| Cn1ncc2c1NC(=O)CC2c1ccc(F)cc1 (centres undefined) | 4.63 |
| COC(=O)c1ccc(Cn2cnc(C#N)n2)cc1 | -4.74 |
| NC(=O)C1CN(C(=O)C2(c3ccc(F)cc3F)CCCC2)CCO1 (centres undefined) | -5.92 |
| CCOc1ccc(C(=O)NCc2ccnc(N3CCN(C)CC3)c2)cn1 | 0.935 |
| COc1ccccc1CN1C[C@@H](F)[C@@H](OCc2nc3cnccc3[nH]2)C1 | -6.66 |
| COCC1c2c(cnn2C)CCN1C(=O)c1cc(C)on1 (centres undefined) | -79.5 |
| CN(C)C(=O)N1CCN(CCCc2ccccc2)[C@H]2CS(=O)(=O)C[C@H]21 | -5.18 |
| CN(c1ncc(S(N)(=O)=O)s1)C1CCc2ccccc21 (centres undefined) | -1.62 |
| O=C(Cc1csc(-c2ccoc2)n1)NCCCN1CCCCC1 | 12.6 |
| COCC(=O)N1C[C@H](N(C)Cc2cncnc2)[C@H]2OCCC[C@H]21 | -99.2 |
| CN(C)c1ncc(NC(=O)N2CCC(CN3CCCC3)C2)cn1 (centres undefined) | 3.88 |
| Nc1nc(C2CCN(C(=O)c3cnccn3)CC2)cs1 | -7.33 |
| Cc1ccc(-c2nc(CNS(=O)(=O)N(C)C)[nH]c2-c2ccccn2)cc1 | -0.678 |
| COc1cccc(N2CCN(CC[C@H](O)c3ccccc3)CC2=O)c1 | 3.61 |
| COc1cccc(Cn2ncnc2COC(C)C)c1 | -5.62 |

| Structure (SMILES) | cytotoxicity at 10 µM [%] |
| --- | --- |
| O=C(NCCc1c[nH]c2ccc(F)cc12)C1(n2cnnn2)CCCCC1 | -1.34 |
| Cc1nc(C2CCNC2)nc2c1CCC(=O)N2CC(C)C (centres undefined) | 2.04 |
| CSCC(=O)N[C@H]1CN(CC2CCOCC2)C[C@@H]1c1ccccc1 | -3.97 |
| Cc1cccc(Oc2nccnc2C2CCN(C(=O)C(C)(C)N)CC2)c1 | -9.44 |
| CSCCNC(=O)c1coc(COc2ccc3sc(C)nc3c2)n1 | -1.51 |
| COc1cc(-n2cccc2)c(Cl)cc1C(N)=O | -10.4 |
| CCC(C(=O)NC1(CN2CCOCC2)CCCC1)n1cccn1 (centres undefined) | 4.52 |
| Cc1ccc(CNCc2nccn2C)c(OCC2CC2)c1 | -4.52 |
| O=C(O)c1ccnc(SCC(=O)c2ccccc2)c1 | -3.78 |
| CCS(=O)(=O)N(C)C(=O)c1cc(C)n(-c2cccc(OC)c2)c1C | -2.35 |
| CCN(C)C[C@@H]1CN(S(=O)(=O)c2cccc(C#N)c2)C[C@@H]1CO | 5.45 |
| COc1ccc(C(=O)N2CC(=O)N(Cc3cccs3)CC(O)C2)cc1 (centres undefined) | 4.43 |
| CCO[C@H]1CN(C)C[C@@H]1NC(=O)c1cc(C)nc2c(C)c(C)ccc12 | 1.64 |
| COc1ccc(CN2CC[C@@H]3CN(S(C)(=O)=O)CCO[C@@H]3C2)cc1 | -1.55 |
| Cc1csc(CNC(=O)N(C)Cc2ccc3c(c2)OCCO3)n1 | 5.38 |
| CC(=O)NCCNC(=O)CN1CCOC(Cn2cccn2)C1 (centres undefined) | -7.6 |
| CCOCC1CN(C(=O)c2ccoc2)Cc2cnn(C)c21 (centres undefined) | 0.13 |
| Cc1nc(CN2CCCN(CC(=O)Nc3ccncc3)CC2)no1 | -7.03 |
| Cc1cc(C(=O)N2CCC3(CC2)COCCN(c2cccnc2)C3)[nH]n1 | -2.66 |
| COc1ccccc1-c1nnc([C@H]2CCN(C(C)=O)C2)o1 | 4.71 |
| Cc1csc(CCNC(=O)c2ccc(N(C)C)c(F)c2)n1 | 7.15 |
